The RNAGym collection of RNA variant scans (doi:10.1101/gad.245936.114)
Fewer inactive variants are shown than the library holds.

B1: tRNA (parent)
chain: CUCUCGGUAGCCAAGUUGGUUUAAGGCGCAAGACUUUAAUUUAUCACUACGAAAUCUUGAGAUCGGGCGUUCGACUCGCCCCCGGGAGAUUUUUUCCUCGAGCAA

Variants of: B1
Assay: nonsense suppression (GFP-seq) (ratio to wild type); higher = more function; SUP4oc tRNA, yeast GFP reporter sort-seq
Outline: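 Yeast were grown in raffinose/galactose medium with 80 mg/L adenine, each strain bearing a genome-integrated ochre-suppressor tRNA variant from a ~3% random-mutation library, a galactose-driven GFP ochre reporter, and RFP. After sorting into GFP/RFP bins, every bin was sequenced on an Illumina platform at phred ≥30. The GFPSEQ value, a measure of nonsense suppression, is the weighted bin median GFP/RFP relative to the unmutated parent tRNA, using each variant's estimated cell share per bin as the weight. Only variants with ≥100 reads and ≥30 cells were included.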

| Variant | nonsense suppression |
| --- | --- |
| U2C | 0.185 |
| A24U G85C | ≤ 0.026 |
| A33G U55A A74C | ≤ 0.026 |
| G6C C12G C72G C75U G85C | ≤ 0.026 |
| A9G A13U A74C | ≤ 0.026 |
| A24C G28A | 0.952 |
| C29U G86C | 0.0331 |
| A60U U63G | 0.789 |
| U17A A30G | 0.369 |
| U4G U76A | 0.109 |
| A33C U63A | ≤ 0.026 |
| C1A U17G U20G | ≤ 0.026 |
| A14G C29U | 0.0832 |
| A30U A74C | 0.0264 |
| U55C C64G | 0.0515 |
| U57C A60U | 0.0266 |
| C3G U55C | 0.152 |
| U4C G59A | ≤ 0.026 |
| A24U A30C C83A | ≤ 0.026 |
| U2C G86A | ≤ 0.026 |
| U21G A23C | ≤ 0.026 |

| Variant | nonsense suppression |
| --- | --- |
| G6U U76G | ≤ 0.026 |
| A23G G61C | 0.113 |
| A23U U55C A60C G69U G85C | ≤ 0.026 |
| U20G U21G | 0.75 |
| A30U G67A G73U A74G C81A | ≤ 0.026 |
| U16A A62G U76G | ≤ 0.026 |
| U16G A24U | 0.221 |
| C3A C34A U58A | ≤ 0.026 |
| G28C U76C | 0.799 |
| A14U G84A | ≤ 0.026 |
| A60G G84A | 0.269 |
| C5A G19U U55G A60U | ≤ 0.026 |
| C3U U21C G61A | 0.206 |
| G67C C79G | 1.03 |
| U22G A60C | 0.175 |
| A13C | 1.13 |
| U17C U63C | 1.18 |
| U4C U16C A31U | 0.97 |
| G66C G85A | ≤ 0.026 |
| U63G G69A | 0.116 |
| G7C G73U | ≤ 0.026 |

| Variant | nonsense suppression |
| --- | --- |
| A9U G19C G65C A74C | ≤ 0.026 |
| U2G G6C A89C | ≤ 0.026 |
| C34U G65A U70A | ≤ 0.026 |
| G25C C75A | 0.826 |
| G10A U63G | 0.0314 |
| U55C C79G | 0.035 |
| U76A C79G | ≤ 0.026 |
| C3A G65A C68U G86U | ≤ 0.026 |
| A13C U17G C75A | 1.1 |
| C3A A9G C64G | ≤ 0.026 |
| A24G A87G | 0.0583 |
| G10A C11U C64U | ≤ 0.026 |
| A60U G73A | 0.222 |
| G18U U20G G65C G66C | ≤ 0.026 |
| C12U A54G | 0.0372 |
| A9C U20A | 0.183 |
| C5G A24U U57C G66U | ≤ 0.026 |
| C3G G28A U55C G86U G88U | ≤ 0.026 |
| C5A G19C A62G | ≤ 0.026 |
| G78A G85U | 0.0673 |
| A13C G61A | 0.852 |

| Variant | nonsense suppression |
| --- | --- |
| G59A U76G C77A | ≤ 0.026 |
| U55A A60C C75U G78C C79G A89G | ≤ 0.026 |
| C12G A14G A33G | ≤ 0.026 |
| A24C G67C G84U | ≤ 0.026 |
| G19C C34U U71C C82G | ≤ 0.026 |
| A14G G19C C29A C56A G88C | ≤ 0.026 |
| U63A C72U | 0.133 |
| A23U G65C C72A | ≤ 0.026 |
| U21C A24U | 0.194 |
| G28C U71C | 0.112 |
| A13C G73A | 0.394 |
| G10C C27G G73C | ≤ 0.026 |
| U2A U22G C29A C34A | 0.221 |
| A60G G85A | 1.16 |
| G6U U17C G28U U55C G69U G88U | ≤ 0.026 |
| G28C G67A | 0.0635 |
| A14C C68G | ≤ 0.026 |
| C29U G85A | 1.14 |
| U4G U17G G69A | ≤ 0.026 |
| C34G C72A | ≤ 0.026 |
